The target of assay [1] is T1, Mitogen-activated protein kinase kinase kinase 3 (Homo sapiens) (UniProt Q99759).
T1 sequence (whole entry): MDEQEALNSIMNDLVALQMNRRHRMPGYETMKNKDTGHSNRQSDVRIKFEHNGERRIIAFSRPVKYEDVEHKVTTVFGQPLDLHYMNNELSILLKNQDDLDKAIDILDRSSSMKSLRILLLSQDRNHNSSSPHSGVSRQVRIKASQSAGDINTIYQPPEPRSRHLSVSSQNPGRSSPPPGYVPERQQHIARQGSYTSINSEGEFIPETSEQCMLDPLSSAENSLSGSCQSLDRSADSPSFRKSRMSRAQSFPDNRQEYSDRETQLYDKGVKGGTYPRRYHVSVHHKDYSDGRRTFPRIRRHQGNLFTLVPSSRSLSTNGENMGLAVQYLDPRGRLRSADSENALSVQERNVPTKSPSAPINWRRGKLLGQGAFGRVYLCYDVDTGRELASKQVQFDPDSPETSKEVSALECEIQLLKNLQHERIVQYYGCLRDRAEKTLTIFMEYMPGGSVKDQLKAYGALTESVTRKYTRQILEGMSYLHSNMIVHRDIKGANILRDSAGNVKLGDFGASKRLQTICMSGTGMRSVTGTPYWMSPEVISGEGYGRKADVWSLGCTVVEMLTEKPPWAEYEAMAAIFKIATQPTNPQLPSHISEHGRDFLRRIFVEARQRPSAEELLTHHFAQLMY
Briefly: Inhibition of MAP3K3 at 1 uM.

The target of assay [2] is MAP kinase-interacting serine/threonine-protein kinase 2 (Homo sapiens) (UniProt Q9HBH9). Briefly: Inhibition of MKNK2 at 1 uM. An outline of the steps:
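Kinase-panel screen using KINOMEscan technology, with 250–400 kinases per panel. Each compound was tested at a single concentration, and inhibition of each kinase was recorded. Selectivity was summarised as S(90), the fraction of kinases inhibited by more than 90%.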

Assay [3] deals with T2, Serine/threonine-protein kinase 3 (Homo sapiens) (UniProt Q13188).
T2 sequence (whole entry): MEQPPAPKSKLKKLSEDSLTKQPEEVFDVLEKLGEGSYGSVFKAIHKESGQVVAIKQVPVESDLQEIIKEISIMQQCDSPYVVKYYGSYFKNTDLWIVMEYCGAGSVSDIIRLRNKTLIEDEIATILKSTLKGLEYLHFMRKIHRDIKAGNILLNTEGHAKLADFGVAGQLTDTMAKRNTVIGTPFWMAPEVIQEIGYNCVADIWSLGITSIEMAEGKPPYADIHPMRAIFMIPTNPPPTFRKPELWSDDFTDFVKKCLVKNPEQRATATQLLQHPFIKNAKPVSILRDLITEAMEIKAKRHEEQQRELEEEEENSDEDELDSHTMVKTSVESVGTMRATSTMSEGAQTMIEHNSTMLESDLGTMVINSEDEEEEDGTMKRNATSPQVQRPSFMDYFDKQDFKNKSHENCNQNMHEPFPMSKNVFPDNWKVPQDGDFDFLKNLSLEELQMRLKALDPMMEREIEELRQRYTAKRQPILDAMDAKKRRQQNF
The experiment in a line: Inhibition of MST2 at 1 uM.

Assay [4] concerns the target T3, Serine/threonine-protein kinase NLK (Homo sapiens) (UniProt Q9UBE8).
T3 sequence (whole entry): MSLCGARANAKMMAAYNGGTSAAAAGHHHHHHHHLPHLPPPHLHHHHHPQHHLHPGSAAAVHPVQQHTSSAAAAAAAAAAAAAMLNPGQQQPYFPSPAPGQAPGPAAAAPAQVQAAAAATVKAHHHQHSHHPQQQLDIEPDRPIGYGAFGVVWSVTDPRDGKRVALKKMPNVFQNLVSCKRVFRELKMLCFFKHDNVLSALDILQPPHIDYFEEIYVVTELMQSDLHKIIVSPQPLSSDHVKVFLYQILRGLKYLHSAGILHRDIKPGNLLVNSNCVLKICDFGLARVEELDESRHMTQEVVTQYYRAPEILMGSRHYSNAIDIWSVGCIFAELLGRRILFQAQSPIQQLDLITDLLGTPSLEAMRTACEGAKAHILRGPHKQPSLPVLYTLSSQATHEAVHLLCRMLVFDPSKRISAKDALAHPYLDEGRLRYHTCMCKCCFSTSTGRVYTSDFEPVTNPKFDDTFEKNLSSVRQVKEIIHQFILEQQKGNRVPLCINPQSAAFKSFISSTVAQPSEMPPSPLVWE
Briefly: Inhibition of NLK at 1 uM.

In assay [5] the target is Serine/threonine-protein kinase PAK 3 (Homo sapiens) (UniProt O75914). Briefly: Inhibition of PAK3 at 1 uM.
The target in assay [6] is T4, Receptor-interacting serine/threonine-protein kinase 4 (Homo sapiens) (UniProt P57078).
T4 sequence (whole entry): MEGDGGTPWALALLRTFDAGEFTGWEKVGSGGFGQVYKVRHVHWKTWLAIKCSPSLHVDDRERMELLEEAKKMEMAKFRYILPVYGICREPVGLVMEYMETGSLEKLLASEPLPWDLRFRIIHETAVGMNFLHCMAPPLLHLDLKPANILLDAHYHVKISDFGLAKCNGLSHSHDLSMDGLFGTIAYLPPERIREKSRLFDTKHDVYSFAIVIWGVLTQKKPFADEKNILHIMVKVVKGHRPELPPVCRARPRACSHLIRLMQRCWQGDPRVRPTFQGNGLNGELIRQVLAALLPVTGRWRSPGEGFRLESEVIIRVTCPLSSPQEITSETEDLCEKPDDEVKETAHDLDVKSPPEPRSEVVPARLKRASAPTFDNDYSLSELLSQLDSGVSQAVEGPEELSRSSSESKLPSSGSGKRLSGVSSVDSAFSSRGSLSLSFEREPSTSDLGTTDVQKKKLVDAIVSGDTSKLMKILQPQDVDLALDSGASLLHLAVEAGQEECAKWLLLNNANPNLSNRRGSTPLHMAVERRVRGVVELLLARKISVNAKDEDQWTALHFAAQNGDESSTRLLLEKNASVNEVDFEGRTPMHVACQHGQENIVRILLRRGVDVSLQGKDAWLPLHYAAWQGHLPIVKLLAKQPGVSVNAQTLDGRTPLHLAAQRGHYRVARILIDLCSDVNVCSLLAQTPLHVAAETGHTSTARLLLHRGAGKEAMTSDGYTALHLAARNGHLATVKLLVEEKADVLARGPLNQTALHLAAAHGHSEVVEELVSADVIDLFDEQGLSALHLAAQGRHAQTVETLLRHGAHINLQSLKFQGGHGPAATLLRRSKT
The experiment in a line: Inhibition of RIPK4 at 1 uM.

Assay [7] has as its target STE20/SPS1-related proline-alanine-rich protein kinase (Homo sapiens) (UniProt Q9UEW8). The experiment in a line: Inhibition of STK39 at 1 uM.
Assay [8] addresses 5'-AMP-activated protein kinase catalytic subunit alpha-2 (Homo sapiens) (UniProt P54646). The experiment in a line: Inhibition of AMPK-alpha2 at 1 uM. An outline of the steps: (§1)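 Ambit KINOMEscan screen at a single concentration across a 250–400 kinase panel, recorded as percent inhibition. Selectivity was expressed as S(90), the fraction of kinases inhibited >90%.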
Assay [9] addresses Serine/threonine-protein kinase B-raf (Homo sapiens) (UniProt P15056). Briefly: Inhibition of BRAF at 1 uM. The essentials:
as §1

The record followed here is ChEMBL document CHEMBL1165965, “Synthesis and structure-activity relationships of 1,2,3,4-tetrahydropyrido[2,3-b]pyrazines as potent and selective inhibitors of the anaplastic lymphoma kinase” (Bioorg Med Chem, 2010).

The structures appear in SMILES notation.

Sequence of 5'-AMP-activated protein kinase catalytic subunit alpha-2 (Homo sapiens) (P54646 whole entry, looked up): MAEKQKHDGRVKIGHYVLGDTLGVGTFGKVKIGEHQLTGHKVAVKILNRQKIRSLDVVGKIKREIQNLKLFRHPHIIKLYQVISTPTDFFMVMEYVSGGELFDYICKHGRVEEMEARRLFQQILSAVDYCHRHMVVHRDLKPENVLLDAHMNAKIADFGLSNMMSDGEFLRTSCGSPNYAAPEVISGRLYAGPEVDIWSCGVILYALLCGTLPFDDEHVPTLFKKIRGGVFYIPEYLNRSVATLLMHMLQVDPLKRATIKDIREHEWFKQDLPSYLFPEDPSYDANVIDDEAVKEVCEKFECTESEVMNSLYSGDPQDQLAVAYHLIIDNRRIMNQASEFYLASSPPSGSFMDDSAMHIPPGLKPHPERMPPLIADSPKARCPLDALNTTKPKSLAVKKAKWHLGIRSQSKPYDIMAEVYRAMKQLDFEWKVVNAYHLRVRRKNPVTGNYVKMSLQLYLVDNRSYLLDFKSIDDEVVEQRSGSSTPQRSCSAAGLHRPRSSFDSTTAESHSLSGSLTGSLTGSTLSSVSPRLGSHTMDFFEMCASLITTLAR
Sequence of Serine/threonine-protein kinase B-raf (Homo sapiens) (P15056 whole entry): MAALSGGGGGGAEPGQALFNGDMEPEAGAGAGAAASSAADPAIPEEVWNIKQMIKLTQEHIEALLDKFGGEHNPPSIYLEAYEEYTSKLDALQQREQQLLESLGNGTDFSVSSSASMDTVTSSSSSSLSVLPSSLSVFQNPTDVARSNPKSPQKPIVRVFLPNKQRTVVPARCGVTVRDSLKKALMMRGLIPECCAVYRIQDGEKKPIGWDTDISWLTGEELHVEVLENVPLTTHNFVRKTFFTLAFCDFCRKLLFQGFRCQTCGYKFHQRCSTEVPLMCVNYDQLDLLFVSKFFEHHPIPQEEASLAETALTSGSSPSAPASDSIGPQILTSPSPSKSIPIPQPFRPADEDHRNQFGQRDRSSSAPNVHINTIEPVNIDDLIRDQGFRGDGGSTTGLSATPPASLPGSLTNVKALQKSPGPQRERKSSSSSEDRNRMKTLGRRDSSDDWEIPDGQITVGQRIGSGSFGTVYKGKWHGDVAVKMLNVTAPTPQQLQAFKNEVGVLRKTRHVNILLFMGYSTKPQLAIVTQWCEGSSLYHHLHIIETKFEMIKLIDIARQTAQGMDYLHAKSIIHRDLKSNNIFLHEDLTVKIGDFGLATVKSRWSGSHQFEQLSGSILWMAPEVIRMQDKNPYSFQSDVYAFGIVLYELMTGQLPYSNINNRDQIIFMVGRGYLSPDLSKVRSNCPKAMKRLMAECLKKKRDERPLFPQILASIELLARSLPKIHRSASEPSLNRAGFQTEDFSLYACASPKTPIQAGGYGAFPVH
Sequence of Serine/threonine-protein kinase PAK 3 (Homo sapiens) (O75914 whole entry, looked up): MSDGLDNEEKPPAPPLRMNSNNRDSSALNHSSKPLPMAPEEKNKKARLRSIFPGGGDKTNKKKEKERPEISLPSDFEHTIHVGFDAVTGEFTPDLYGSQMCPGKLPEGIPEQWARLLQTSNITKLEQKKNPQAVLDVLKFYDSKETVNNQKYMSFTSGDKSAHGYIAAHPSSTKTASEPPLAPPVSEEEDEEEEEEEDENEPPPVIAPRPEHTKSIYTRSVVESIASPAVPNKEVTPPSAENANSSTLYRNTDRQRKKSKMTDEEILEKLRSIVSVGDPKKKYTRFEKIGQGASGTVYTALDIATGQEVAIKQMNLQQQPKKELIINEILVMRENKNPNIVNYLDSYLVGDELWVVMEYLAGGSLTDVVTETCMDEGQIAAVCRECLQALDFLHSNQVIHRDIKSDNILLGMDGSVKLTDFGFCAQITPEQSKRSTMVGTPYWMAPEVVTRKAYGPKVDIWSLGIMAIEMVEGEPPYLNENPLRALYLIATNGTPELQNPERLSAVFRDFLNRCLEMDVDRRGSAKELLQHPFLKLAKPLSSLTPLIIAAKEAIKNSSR
Sequence of MAP kinase-interacting serine/threonine-protein kinase 2 (Homo sapiens) (Q9HBH9 whole entry, looked up): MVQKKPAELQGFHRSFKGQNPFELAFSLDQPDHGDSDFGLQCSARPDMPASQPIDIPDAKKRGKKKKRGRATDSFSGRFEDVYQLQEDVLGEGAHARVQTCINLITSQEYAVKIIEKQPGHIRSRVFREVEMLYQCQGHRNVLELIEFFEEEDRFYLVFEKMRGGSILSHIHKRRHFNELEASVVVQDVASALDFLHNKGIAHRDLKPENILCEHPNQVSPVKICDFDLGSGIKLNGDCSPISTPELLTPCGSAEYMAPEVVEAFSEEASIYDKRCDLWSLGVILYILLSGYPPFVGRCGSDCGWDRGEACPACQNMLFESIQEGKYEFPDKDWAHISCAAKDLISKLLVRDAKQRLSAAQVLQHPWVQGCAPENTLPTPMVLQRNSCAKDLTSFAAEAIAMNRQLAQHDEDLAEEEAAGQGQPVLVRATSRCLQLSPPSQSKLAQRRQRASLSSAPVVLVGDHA

A word on the inhibition: it is the percentage by which the read-out fell short of the control. On to `FC(F)(F)c1ccc(Cl)cc1CN1CCNc2ncc(-c3ccnc(N4CCNCC4)c3)cc21`, for which the inhibition in assay [1] was 88%; in [2], less than 50%; in assay [3], 97%; in assay [4], less than 50%; in assay [5], less than 50%; in [6] it was less than 50%. The inhibition in assay [7], in [8] and in [9] was less than 50% in each case.
For `CN1CCN(c2ccc(-c3cnc4c(c3)N(Cc3cc(F)ccc3F)CCN4)cn2)CC1`, the inhibition in assay [1], in assay [2], in [3], in [4], in assay [5] and in [6] was less than 50% throughout. Also, the inhibition in assay [7], in assay [8] and in assay [9] was less than 50% each time.
For the compound `CN1CCN(c2ccc(-c3cnc4c(c3)N(Cc3cc(Cl)ccc3Cl)CCN4)cn2)CC1`, the inhibition in assay [1], in assay [2], in [3], in [4], in [5] and in assay [6] was less than 50% in each case. Besides, the inhibition in assay [7], in [8] and in assay [9] was less than 50% in each case.
In the case of `O=C(O)c1ccc(-c2cnc3c(c2)N(Cc2cc(Cl)ccc2C(F)(F)F)CCN3)cc1`, the inhibition in [2], in assay [4], in [5], in assay [8] and in assay [9] was less than 50% throughout.
In the case of `CN1CCN(c2ccc(-c3cnc4c(c3)N(Cc3cc(Cl)ccc3C(F)(F)F)CCN4)cn2)CC1`, the inhibition in assay [1], in assay [2], in assay [3], in assay [4], in assay [5] and in [6] was less than 50% in each case. Moreover, the inhibition in assay [7], in assay [8] and in assay [9] was less than 50% each time.
As to `COC1CCN(C(=O)c2ccc(-c3cnc4c(c3)N(Cc3cc(Cl)ccc3C(F)(F)F)CCN4)cc2)CC1`, the inhibition in [2], in assay [4], in [5], in assay [8] and in [9] was less than 50% in each case.
Regarding `O=C(c1ccc(-c2cnc3c(c2)N(Cc2cc(Cl)ccc2C(F)(F)F)CCN3)cc1)N1CCC(N2CCCC2)CC1`, the inhibition was less than 50% in assay [2]; less than 50% in assay [4]; less than 50% in assay [5]; 73.2% in [7]; less than 50% in assay [8]; less than 50% in assay [9].
Consider `CN1CCN(c2ccc(-c3cnc4c(c3)N(Cc3c(F)ccc(F)c3Cl)CCN4)cn2)CC1`, for which the inhibition in [1], in [2], in [3], in [4], in assay [5] and in assay [6] was less than 50% throughout. The inhibition in assay [7], in [8] and in assay [9] was less than 50% in each case.
Take `O=C(c1ccc(-c2cnc3c(c2)N(Cc2cc(Cl)ccc2C(F)(F)F)CCN3)cc1)N1CCCCC1`: the inhibition in assay [2], in assay [4], in [5], in assay [8] and in assay [9] was less than 50% in each case.
With `CC(=O)N1CCN(c2cc(-c3cnc4c(c3)N(Cc3cc(Cl)ccc3C(F)(F)F)CCN4)ccn2)CC1`, the inhibition in assay [1] was less than 50%; in [2] it was less than 50%; in assay [3], 88%; in assay [4], less than 50%; in assay [5], less than 50%; in assay [6], less than 50%. The inhibition in assay [7], in [8] and in assay [9] was less than 50% each time.
